Source: PubChem BioAssay (Broad Institute)
PglD inh: C. jejuni PglD acetyltransferase inhibitors, primary screen, biochemical, DTNB colorimetric, single point | inhibition, % at 12.5 µM | purified PglD enzyme, DTNB colorimetric CoA detection | 360,000 tested, 0.098% active | AID 602405, 2012; in the data active = inhibition above about 16%, passing the limit was not always enough; inconclusive = no clear call, values can overlap the other calls
RAD52 inh: RAD52 DNA annealing inhibitors, primary screen, biochemical, FRET, single point, set 2; recombinant RAD52 DNA annealing, FRET fluorescence; inhibition, % at 18.7 µM; 360,000 tested, 0.46% active; AID 651710, 2012;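 active = every replicate showing at least 50% inhibition; inconclusive = mean inhibition at least 50% but not in every replicate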
Target sequence (P43351 whole entry, looked up): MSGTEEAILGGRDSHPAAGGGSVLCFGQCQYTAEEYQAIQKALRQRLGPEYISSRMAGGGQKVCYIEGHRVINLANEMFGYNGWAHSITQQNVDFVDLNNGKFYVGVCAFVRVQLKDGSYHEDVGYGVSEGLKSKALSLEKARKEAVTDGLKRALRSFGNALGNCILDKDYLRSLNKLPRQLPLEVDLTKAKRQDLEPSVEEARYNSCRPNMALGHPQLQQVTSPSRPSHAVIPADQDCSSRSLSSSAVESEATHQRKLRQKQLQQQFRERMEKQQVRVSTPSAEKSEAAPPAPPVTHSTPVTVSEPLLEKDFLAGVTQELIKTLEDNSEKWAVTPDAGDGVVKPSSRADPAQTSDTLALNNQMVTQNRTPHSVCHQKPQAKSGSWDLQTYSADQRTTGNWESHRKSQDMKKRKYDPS
Ecoli rRNA inh: reduced GFP signal of wild-type E. coli, primary screen, bacterial rRNA inhibitor project, GFP/RFP fluorescence, OD600, single point; E. coli WT GFP vs humanized-ribosome RFP mutants, 24 h; hits give low values; DMSO median 0, no signal -100; GFP signal change (wild-type ribosome), % (concentration not given with the values); 350,000 tested, 1.6% active;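 active = significant combined selectivity score with lowered wild-type GFP, culture density cut under 30%, mutant RFP and density less affected; inactive = any of these conditions unmet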
RAD54 inh: inhibitors of human RAD54 branch migration, primary screen, biochemical, fluorescence, single point | DNA repair and recombination protein RAD54-like (Homo sapiens), Q92698 | RAD54 Holliday junction branch migration, FAM/BHQ fluorescence | inhibition, % at 10.4 µM | 360,000 tested, 0.14% active | AID 602329, 2012;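 active = mean normalized replicate activity at least 40 and at least half of replicates scoring 40 or more; inconclusive = only one of the two criteria met; inactive = mean below 40 and under half of replicates reaching 40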;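 note: 0% = median of neutral control wells and 100% = median of positive control wells; inhibitors cause a drop in the FAM fluorescence signal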
Cneo AK release: Cryptococcus neoformans cell lysis inducers, primary screen, AK release luminescence, single concentration. C. neoformans lysis, adenylate kinase release luminescence, 4 h; normalised: neutral wells 0, clomiphene wells 100. lysis activity, % at 15 µM. 360,000 tested, 0.2% active. AID 651654, 2012;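 active = mean lysis activity across replicates of at least 80%, whatever share of replicates individually reach that level; inactive = mean lysis activity below 80%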
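Signal: Adenylate kinase release luminescence | Assay system: Log-phase Cryptococcus neoformans yeast cells | Input: Cells at 5 × 10^6 per mL | Buffer or medium: Fresh YPD growth medium | Compound: Single dose | Schedule: Static 4 h at 37 °C with compound, 1 h detection | Controls: Clomiphene | Read-out: Luminescence rise reflecting yeast cell lysis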
AID977621: growth inhibition of wild-type GFP E. coli, dose response, H69 mutant RFP, cherry-pick; 1,900 tested, under 10 active; shares compounds with Ecoli rRNA inh; E. coli wild-type GFP strain growth, fluorescence, 24 h; AID 977621, 2014; activity change, negative = inhibition at 50 µM;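 active = Wild-type ribosome reporter drop at least double the humanized mutant ribosome reporter drop, growth loss under a set limit; inconclusive = no clear call, values can overlap the other calls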;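 note: wild-type GFP and H69 mutant RFP strains grown together 50/50 in each well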
AID977628: E. coli growth inhibition, wild-type GFP versus h24 humanized RFP strain, dose response, h24 mutant RFP vs wild-type GFP, cherry-pick; 1,900 tested, under 10 active; E. coli WT GFP strain growth, fluorescence, 24 h; shares compounds with Ecoli rRNA inh; activity change, negative = inhibition at 50 µM; AID 977628, 2014;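 active = compound lowering the normal-ribosome reporter at least twice as much as the humanized-ribosome reporter, growth loss under a set limit; inconclusive = no clear call, values can overlap the other calls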;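 note: wild-type GFP and h24 humanized RFP strains co-cultured 1 to 1 per well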
Active calls of the source: *. Rows were chosen to be rich in hits. Some 1.9% of all compounds tested hit in one or more screens of this group.

How did CN(C)CC(=O)N[C@@H]1CC[C@@H](CCNC(=O)Nc2ccc(Cl)cc2)O[C@H]1CO do in these assays?
PglD inh: -0.4; RAD52 inh: 40.8; Ecoli rRNA inh: -27.6*; RAD54 inh: -6.3; Cneo AK release: -2.1; AID977628: inconclusive

How did CC(CCc1ccccc1)NC(=O)CCC1CCCC1 (stereo not given) do in these assays?
PglD inh: 2.3; RAD52 inh: 1.3; Ecoli rRNA inh: -21.4*; RAD54 inh: -0.8; Cneo AK release: 1.1; AID977621: -3.54; AID977628: -5.65

How did COCC(=O)N1[C@H](C(=O)Nc2ccccc2)[C@@H](CO)[C@@H]2Cn3c(ccc(-c4ccncc4)c3=O)[C@@H]21 do in these assays?
PglD inh: 1.2; RAD52 inh: -8.2; Ecoli rRNA inh: 1.7; RAD54 inh: -2.5; Cneo AK release: 1.1

Results for Cc1ccc(NC(=O)COc2ccccc2)cc1S(=O)(=O)N1CCCCCC1 ?
PglD inh: 6.4; RAD52 inh: -18.8; Ecoli rRNA inh: -13.9; RAD54 inh: 5.1; Cneo AK release: 2.0

What do the screens show for `CCOc1ncccc1C(=O)OCC(=O)NCCCc1ccccc1`?
PglD inh: 0.5; RAD52 inh: -1.7; Ecoli rRNA inh: -20.9*; RAD54 inh: -5.5; Cneo AK release: 1.3; AID977621: -7.19; AID977628: -12.9

What do the screens show for `CC[C@H]1C/C=C\C[C@H](c2ccccc2)NC(=O)CCC(=O)N1`?
Ecoli rRNA inh: 2.4

Results for Cc1cc(NC(=O)c2sc(Nc3cccc(C(F)(F)F)c3)nc2N)no1 ?
PglD inh: -0.1; RAD54 inh: 6.9; Cneo AK release: 1.0

What do the screens show for `O=C(Cc1ccc(Cl)cc1)c1ccc(O)cc1`?
RAD52 inh: -9.2; Ecoli rRNA inh: -37.2*; AID977621: -3.61; AID977628: inconclusive

What do the screens show for `CC(CCC(=O)O)C1CC[C@@]2(C)C3C(=O)CC4C(C)(C)C(O)CC[C@]4(C)C3C(=O)C[C@]12C` (stereo not given in full)?
PglD inh: -0.4; RAD52 inh: -2.3; Ecoli rRNA inh: -21.5*; RAD54 inh: -4.1; Cneo AK release: 6.4; AID977621: -19.9

How did COc1cccc(CN(C)Cc2nc(Cc3ccccc3Cl)no2)c1 do in these assays?
RAD52 inh: -18.2; Ecoli rRNA inh: -26.1*; AID977621: -16.8; AID977628: inconclusive

Results for C[C@H]1CN([C@@H](C)CO)C(=O)Cc2cc(NC(=O)C3CCCCC3)ccc2O[C@@H]1CN(C)C(=O)Nc1cccc2ccccc12 ?
PglD inh: 4.8; RAD52 inh: 2.6; Ecoli rRNA inh: 0.5; RAD54 inh: -5.1; Cneo AK release: -0.4

What do the screens show for `CN(Cc1ccc([N+](=O)[O-])cc1)c1ccccc1`?
PglD inh: -3.6; RAD52 inh: -2.7; Ecoli rRNA inh: -25.6*; RAD54 inh: 3.9; Cneo AK release: -1.7; AID977621: -8.74; AID977628: -8.85

Results for C(=C(c1ccccc1)c1ccccc1)c1ccccn1 ?
PglD inh: 5.8; RAD52 inh: -6.0; Ecoli rRNA inh: -39.1*; RAD54 inh: -2.9; Cneo AK release: 11.2; AID977621: -1.79

How did COc1ccc2nc(-c3ccccc3)cc(C(=O)N3CCC3)c2c1 do in these assays?
PglD inh: -3.8; RAD52 inh: -9.7; Ecoli rRNA inh: -10.0; RAD54 inh: 4.6; Cneo AK release: 1.3

How did COc1ccc(CN(C)C[C@@H]2OCCCC[C@@H](C)Oc3ccc(NC(=O)CCCN(C)C)cc3C(=O)N([C@@H](C)CO)C[C@@H]2C)cc1 do in these assays?
RAD52 inh: -3.8; Ecoli rRNA inh: 3.7

What do the screens show for `CCCCn1c(=O)[nH]c(=O)c2c1nc(-c1ccccc1F)n2Cc1ccccc1`?
RAD52 inh: -5.0; Ecoli rRNA inh: -25.9*; AID977621: -6.63; AID977628: inconclusive

What do the screens show for `C[C@H](CO)N1C[C@H](C)[C@H](CN(C)C(=O)[C@H](C)c2ccccc2)OCc2ccccc2-c2c(n(C)c3ccccc23)C1=O`?
RAD52 inh: -3.3; Ecoli rRNA inh: -2.8

What do the screens show for `O=C(O)CCCCCCCCc1cn(CC2CCCCC2)nn1`?
PglD inh: 0.9; RAD52 inh: -6.4; Ecoli rRNA inh: -21.3*; RAD54 inh: 3.1; Cneo AK release: 0.2; AID977621: inconclusive

How did COc1ccc(C(=O)CSc2nnn(-c3cccc(NC(C)=O)c3)n2)cc1 do in these assays?
PglD inh: 1.5; RAD52 inh: -25.5; RAD54 inh: -6.4; Cneo AK release: 0.7

How did O=C(C[n+]1cc(-c2ccc(F)cc2)n2c1CCC2)c1cccs1 do in these assays?
PglD inh: 0.1; RAD52 inh: -6.2; Ecoli rRNA inh: -16.4*; RAD54 inh: 3.7; Cneo AK release: -4.0; AID977621: 0.919; AID977628: 2.57

What do the screens show for `COc1ccc(OC)c(S(=O)(=O)NCCCN2CCOCC2)c1`?
PglD inh: 8.4; RAD52 inh: -0.1; Ecoli rRNA inh: 2.1; RAD54 inh: -1.7; Cneo AK release: 3.5

Results for Nc1ccc(C(=O)OCCCc2nc3cc4ccccc4cc3[nH]2)cc1 ?
PglD inh: -0.2; RAD52 inh: -3.3; Ecoli rRNA inh: -17.1*; RAD54 inh: -4.6; Cneo AK release: -2.7; AID977621: 0.464; AID977628: -0.534

Results for COc1ccc2c3c(n(C)c2c1)[C@@H](CO)N(C(=O)C1CCCC1)CC31CCN(C)CC1 ?
RAD52 inh: 5.8; Ecoli rRNA inh: 4.1

What do the screens show for `COc1ccc(CN(C)C[C@H]2OCCCC[C@H](C)Oc3ccc(NC(=O)Nc4ccc(OC)cc4)cc3C(=O)N([C@@H](C)CO)C[C@@H]2C)cc1`?
PglD inh: 4.9; RAD52 inh: 45.5; Ecoli rRNA inh: 7.9; RAD54 inh: 7.3; Cneo AK release: -0.6
